Data as given in ChEMBL document CHEMBL1123591, “Synthetic analogues of tetrahydrobiopterin with cofactor activity for aromatic amino acid hydroxylases” (1987).
Several values for one entry are separate records, joined by “and”; a condition that tells them apart may be missing. Equal entries are not always repeated.

Tests used:
[1] = substrate: COCC1CNc2nc(N)nc(O)c2N1; assay: (§1) Tyrosine hydroxylase (isolated from bovine adrenal medulla) cofactor activity
Procedure, shortened: (§2)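 Tyrosine hydroxylase was purified from bovine adrenal medulla by partial trypsin digestion, giving a model of the high-affinity form, then ammonium sulfate fractionation. Activity was measured as release of ³H₂O from L-(3,5-³H)tyrosine, with velocities expressed relative to tetrahydrobiopterin.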

[2] = substrate: CC1CNc2nc(N)[nH]c(=O)c2N1; assay: as §1; procedure, shortened: as §2
[3] = substrate: CC1(C)CNc2nc(N)nc(O)c2N1; assay: as §1; procedure, shortened: as §2
[4] = substrate: CCCOCC1CNc2nc(N)nc(O)c2N1; assay: as §1; procedure, shortened: as §2
[5] = substrate: CCCCCOCC1CNc2nc(N)nc(O)c2N1; assay: as §1; procedure, shortened: as §2
[6] = substrate: CCCCCCCCOCC1CNc2nc(N)nc(O)c2N1; assay: as §1; procedure, shortened: as §2
[7] = substrate: COCCOCC1CNc2nc(N)nc(O)c2N1; assay: as §1; procedure, shortened: as §2
[8] = substrate: CCOCC1CNc2nc(N)nc(O)c2N1; assay: as §1; procedure, shortened: as §2
[9] = substrate: CC(C)OCC1CNc2nc(N)nc(O)c2N1; assay: as §1; procedure, shortened: as §2
[10] = substrate: CC(C)(C)OCC1CNc2nc(N)nc(O)c2N1; assay: as §1; procedure, shortened: as §2
[11] = substrate: CC(C)COCC1CNc2nc(N)nc(O)c2N1; assay: as §1; procedure, shortened: as §2
[12] = molecular target: Tyrosine hydroxylase (Bos taurus); assay: Tested in isolated enzyme assay for its cofactor activity against tyrosine hydroxylase (isolated from bovine adrenal medulla) expressed as Michaelis-Menten constant
[13] = substrate: COCC1CNc2nc(N)nc(O)c2N1; assay: (§3) Tested in isolated enzyme assay for its cofactor activity against phenylalanine hydroxylase (isolated from rat liver) expressed as Michaelis-Menten constant
Procedure, shortened: (§4)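 Phenylalanine hydroxylase was isolated from rat liver and purified on phenyl-Sepharose. Tyrosine formed was quantified by liquid chromatography with fluorescence detection, and velocities were expressed relative to tetrahydrobiopterin.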

[14] = substrate: CC1CNc2nc(N)[nH]c(=O)c2N1; assay: as §3; procedure, shortened: as §4
[15] = substrate: CC1(C)CNc2nc(N)nc(O)c2N1; assay: as §3; procedure, shortened: as §4
[16] = substrate: CCCOCC1CNc2nc(N)nc(O)c2N1; assay: as §3; procedure, shortened: as §4
[17] = substrate: CCCCCCCCOCC1CNc2nc(N)nc(O)c2N1; assay: as §3; procedure, shortened: as §4
[18] = substrate: CCCCOCC1CNc2nc(N)nc(O)c2N1; assay: as §3; procedure, shortened: as §4
[19] = substrate: COCCOCC1CNc2nc(N)nc(O)c2N1; assay: as §3; procedure, shortened: as §4
[20] = substrate: CCOCC1CNc2nc(N)nc(O)c2N1; assay: as §3; procedure, shortened: as §4
[21] = substrate: CC(C)OCC1CNc2nc(N)nc(O)c2N1; assay: as §3; procedure, shortened: as §4
[22] = substrate: CC(O)C(O)C1CNc2nc(N)nc(O)c2N1; assay: as §3; procedure, shortened: as §4
[23] = substrate: COCC1CNc2nc(N)nc(O)c2N1; assay: (§5) Tested in isolated enzyme assay for its cofactor activity against tryptophan hydroxylase (isolated from rat brain stem) expressed as Michaelis-Menten constant
Procedure, shortened: (§6)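 The tryptophan hydroxylase source was a desalted 40000g supernatant of rat brain stem, with velocities expressed relative to tetrahydrobiopterin.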

[24] = substrate: CCCOCC1CNc2nc(N)nc(O)c2N1; assay: as §5; procedure, shortened: as §6
[25] = substrate: CCCCCCCCOCC1CNc2nc(N)nc(O)c2N1; assay: as §5; procedure, shortened: as §6
[26] = substrate: CCCCOCC1CNc2nc(N)nc(O)c2N1; assay: as §5; procedure, shortened: as §6
[27] = substrate: CCOCC1CNc2nc(N)nc(O)c2N1; assay: as §5; procedure, shortened: as §6
[28] = substrate: CC(C)OCC1CNc2nc(N)nc(O)c2N1; assay: as §5; procedure, shortened: as §6
[29] = substrate: CC(O)C(O)C1CNc2nc(N)nc(O)c2N1; assay: as §5; procedure, shortened: as §6
[30] = compound: CC1CNc2nc(N)[nH]c(=O)c2N1; assay: Tested in isolated enzyme assay for its cofactor activity against tryptophan hydroxylase (isolated from rat brain stem) expressed as Michaelis-Menten constant (calculated in the presence of platinum catalyst)

B1: Tyrosine 3-monooxygenase (Bos taurus), P17289 (protein)
chain: MPTPNAASPQAKGFRRAVSELDAKQAEAIMSPRFVGRRQSLIQDARKEREKAEAAASSSESAEAAAWLERDGEAVLTLLFALPPTRPPALTRAIKVFETFEAHLHHLETRPAQPLRAGSPPLECFVRCEVPGPVVPALLSALRRVAEDVRAAGESKVLWFPRKVSELDKCHHLVTKFDPDLDLDHPGFSDQAYRQRRKLIAEIAFQYKQGDPIPHVEYTAEETATWKEVYSTLRGLYPTHACREHLEAFELLERFCGYREDRIPQLEDVSRFLKERTGFQLRPAAGLLSARDFLASLAFRVFQCTQYIRHASSPMHSPEPECCHELLGHVPMLADRTFAQFSQDIGLASLGVSDEEIEKLSTLYWFTVEFGLCKQNGEVKAYGAGLLSSYGELLHSLSEEPEIRAFDPDAAAVQPYQDQTYQPVYFVSESFSDAKDKLRSYASRIQRPFSVKFDPYTLAIDVLDSPHAIRHALDGVQDEMQALAHALNAIS
Km [1]: 84 µM | Km [2]: 133 µM and 51 µM | Km [3]: 77 µM and 105 µM | Km [4]: 28 µM and 22 µM | Km [5]: 65 µM | Km [6]: 44 µM | Km [7]: 200 µM | Km [8]: 52 µM and 23 µM | Km [9]: 45 µM and 55 µM | Km [10]: 120 µM | Km [11]: 80 µM | Km [12]: 22 µM

B2: Phenylalanine-4-hydroxylase (Rattus norvegicus), P04176 (protein)
chain: MAAVVLENGVLSRKLSDFGQETSYIEDNSNQNGAISLIFSLKEEVGALAKVLRLFEENDINLTHIESRPSRLNKDEYEFFTYLDKRTKPVLGSIIKSLRNDIGATVHELSRDKEKNTVPWFPRTIQELDRFANQILSYGAELDADHPGFKDPVYRARRKQFADIAYNYRHGQPIPRVEYTEEEKQTWGTVFRTLKALYKTHACYEHNHIFPLLEKYCGFREDNIPQLEDVSQFLQTCTGFRLRPVAGLLSSRDFLGGLAFRVFHCTQYIRHGSKPMYTPEPDICHELLGHVPLFSDRSFAQFSQEIGLASLGAPDEYIEKLATIYWFTVEFGLCKEGDSIKAYGAGLLSSFGELQYCLSDKPKLLPLELEKTACQEYSVTEFQPLYYVAESFSDAKEKVRTFAATIPRPFSVRYDPYTQRVEVLDNTQQLKILADSINSEVGILCNALQKIKS
Km [13]: 17 µM | Km [14]: 21 µM | Km [15]: 29 µM | Km [16]: 16 µM | Km [17]: 1 µM | Km [18]: 21 µM | Km [19]: 65 µM | Km [20]: 21 µM | Km [21]: 9 µM | Km [22]: 5.5 µM

B3: Tryptophan 5-hydroxylase 1 (Rattus norvegicus), P09810 (protein)
chain: MIEDNKENKDHSSERGRVTLIFSLKNEVGGLIKALKIFQENHVNLLHIESRKSKRRNSEFEIFVDCDINREQLNDIFPLLKSHTTVLSVDSPDQLPEKEDVMETVPWFPKKISDLDFCANRVLLYGSELDADHPGFKDNVYRRRRKYFAELAMNYKHGDPIPKIEFTEEEIKTWGTIFRELNKLYPTHACREYLRNLPLLSKYCGYREDNVPQLEDVSNFLKERTGFSIRPVAGYLSPRDFLSGLAFRVFHCTQYVRHSSDPLYTPEPDTCHELLGHVPLLAEPSFAQFSQEIGLASLGASEETVQKLATCYFFTVEFGLCKQDGQLRVFGAGLLSSISELRHALSGHAKVKPFDPKVACKQECLITSFQDVYFVSESFEDAKEKMREFAKTVKRPFGVKYNPYTQSIQVLRDSKSITSAMNELRHDLDVVNDALARVSRWPSV
Km [23]: 33 µM | Km [24]: 92 µM | Km [25]: 11 µM | Km [26]: 84 µM | Km [27]: 44 µM | Km [28]: 129 µM | Km [29]: 49 µM | Km [30]: 355 µM
